Test results: ChEMBL document CHEMBL1139438, “Synthesis of N3,5'-cyclo-4-(beta-D-ribofuranosyl)-vic-triazolo[4,5-b]pyridin-5-one, a novel compound with anti-hepatitis C virus activity” (J Med Chem, 2004)

Legend:
[1] = Effective concentration required for antiviral activity against pinchinde virus; format: functional
[2] = Effective concentration required for antiviral activity against west Nile virus; format: functional
[3] = Concentration required for cytotoxic activity against african green monkey kidney MA-104 cell line was determined using neutral red method; format: functional; settings: Cercopithecidae, MA104
[4] = tested on: Respiratory syncytial virus; experiment: Effective concentration required for antiviral activity against respiratory syncytial virus; format: functional, organism-based; settings: human respiratory syncytial virus
[5] = Effective concentration required for antiviral activity against bovine viral diarrhoea virus; format: functional, Bovine viral diarrhea virus 1
[6] = tested on: Human immunodeficiency virus; experiment: Effective concentration required for antiviral activity against human immunodeficiency virus; format: functional, organism-based; settings: Human immunodeficiency virus 1
Hepatitis B virus [7] = experiment: Effective concentration required for 90% of antiviral activity against hepatitis B virus; format: functional
[8] = Effective concentration required for 90% of antiviral activity against bovine viral diarrhoea virus; format: functional, Bovine viral diarrhea virus 1; settings: Bovine viral diarrhea virus isolates and strains
[9] = tested on: Human immunodeficiency virus; experiment: Effective concentration required for 90% of antiviral activity against human immunodeficiency virus; format: functional; settings: Human immunodeficiency virus 1
Huh-7 [10] = experiment: Effective concentration required for 90% reduction in subgenomic hepatitis C virus replicon RNA levels in Huh-7 cells after 96 hr of compound exposure; format: functional; settings: Homo sapiens, Huh-7, 96 h
Summary of the method: (§1)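 HCV subgenomic replicon-bearing Huh-7 cells were seeded at 1000 cells/well in 96-well plates, with compound added immediately after seeding, and incubated for 96 h. Total cellular RNA was isolated. Replicon RNA and a ribosomal RNA internal control were amplified by single-step multiplex real-time RT-PCR. HCV RNA was normalized to rRNA by ΔΔCt and calibrated against the no-drug control. Recombinant interferon alpha-2a was the positive control.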

[11] = Effective concentration required for antiviral activity against punta toro A virus; format: functional
Yellow fever virus = experiment: Effective concentration required for antiviral activity against yellow fever virus; format: functional, organism-based
Human respirovirus 3 = experiment: Effective concentration required for antiviral activity against Parainfluenza virus; format: functional, organism-based
CCRF-CEM = experiment: Concentration required for cytotoxic activity against human T-cell lymphoma CEM cell line was determined using MST dye; format: functional
Summary of the method: (§2)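 Cytotoxicity was read with an MTS-dye cell proliferation assay and expressed as CC50 (µM).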

Vero [12] = experiment: Concentration required for cytotoxic activity against african green monkey kidney Vero cell line was determined using MST dye; format: functional; settings: Chlorocebus sabaeus; summary of the method: as §2
SK-MEL-28 = experiment: Concentration required for cytotoxic activity against human malignant melanoma SK-MEL-28 cell line was determined using MST dye; format: functional; summary of the method: as §2
HepG2 = experiment: Concentration required for cytotoxic activity against human hepatocellular carcinoma HepG2 cell line was determined using MST dye; format: functional; summary of the method: as §2
Huh-7 [13] = experiment: Concentration required for cytotoxic activity against human hepatocellular carcinoma Huh-7 cell line was determined using MST dye; format: functional; summary of the method: as §2
A549 = experiment: Concentration required for cytotoxic activity against human lung carcinoma A-549 cell line using neutral red method; format: functional
LLC-MK2 = experiment: Concentration required for cytotoxic activity against rhesus monkey kidney LLC-MK2 cell line was determined using neutral red method; format: functional, Cercopithecidae; settings: Macaca mulatta
Measles morbillivirus = experiment: Effective concentration required for antiviral activity against measles virus; format: functional, organism-based
Huh-7 [14] = experiment: Effective concentration required for reduction in subgenomic hepatitis C virus replicon RNA levels in Huh-7 cells after 96 hr of compound exposure; format: functional, cell-based; settings: Homo sapiens, Huh-7, 96 h; summary of the method: as §1
Vero [15] = experiment: Concentration required for cytotoxic activity against african green monkey kidney Vero cell line was determined using neutral red dye; format: functional; settings: Chlorocebus sabaeus
MDCK = experiment: Concentration required for cytotoxic activity against madin darby canine kidney MDCK cell line was determined using neutral red method; format: functional; settings: Canis lupus familiaris
CV-1 = experiment: Concentration required for cytotoxic activity against african green monkey kidney CV-1 cell line was determined using neutral red method; format: functional, Cercopithecidae; settings: Chlorocebus aethiops
[16] = Concentration required for cytotoxic activity against african green monkey kidney B-SC-1 cell line was determined using neutral red method; format: functional; settings: Cercopithecidae, BSC-1
PBMC = experiment: Concentration required for cytotoxic activity against primary human peripheral blood mononuclear PBM cell line was determined using MST dye; format: functional; summary of the method: as §2
KB = experiment: Concentration required for cytotoxic activity against human epidermoid carcinoma of the nasopharynx KB cell line was determined using neutral red method; format: functional
Influenza A virus = experiment: Effective concentration required for antiviral activity against Influenza A virus; format: functional, organism-based
Influenza B virus = experiment: Effective concentration required for antiviral activity against Influenza B virus; format: functional, organism-based
unidentified adenovirus = experiment: Effective concentration required for antiviral activity against adenovirus type 1; format: functional, organism-based, Human adenovirus 1
Hepatitis B virus [17] = experiment: Effective concentration required for antiviral activity against hepatitis B virus; format: functional, organism-based
Human rhinovirus sp. = experiment: Effective concentration required for antiviral activity against rhinovirus; format: functional, organism-based, Enterovirus
Human alphaherpesvirus 1 [18] = experiment: Effective concentration required for antiviral activity against herpes simplex virus type 1
Human alphaherpesvirus 1 [19] = experiment: Effective concentration required for 90% of antiviral activity against herpes simplex virus type 1

Compound: O=c1ccc2nnn3c2n1C1O[C@H](C3)[C@@H](O)[C@H]1O
- EC50 [1]: > 100 µM
- EC50 [2]: > 100 µM
- CC50 [3]: > 100 µM
- EC50 [4]: > 100 µM
- EC50 [5]: > 100 µM
- EC50 [6]: > 100 µM
- EC90 (Hepatitis B virus [7]): > 100 µM
- EC90 [8]: > 100 µM
- EC90 [9]: > 100 µM
- EC90 (Huh-7 [10]): 79.8 µM
- EC50 [11]: > 100 µM
- EC50 (Yellow fever virus): > 100 µM
- EC50 (Human respirovirus 3): > 100 µM
- CC50 (CCRF-CEM): 13.8 µM
- CC50 (Vero [12]): > 100 µM
- CC50 (SK-MEL-28): > 100 µM
- CC50 (HepG2): 74.4 µM
- CC50 (Huh-7 [13]): 49.6 µM
- CC50 (A549): > 100 µM
- CC50 (LLC-MK2): > 100 µM
- EC50 (Measles morbillivirus): > 100 µM
- EC50 (Huh-7 [14]): 19.7 µM
- CC50 (Vero [15]): > 100 µM
- CC50 (MDCK): > 100 µM
- CC50 (CV-1): > 100 µM
- CC50 [16]: > 100 µM
- CC50 (PBMC): > 100 µM
- CC50 (KB): > 100 µM
- EC50 (Influenza A virus): > 100 µM
- EC50 (Influenza B virus): 28 µM
- EC50 (unidentified adenovirus): > 100 µM
- EC50 (Hepatitis B virus [17]): > 100 µM
- EC50 (Human rhinovirus sp.): > 100 µM
- EC50 (Human alphaherpesvirus 1 [18]): > 100 µM
- EC90 (Human alphaherpesvirus 1 [19]): > 100 µM
